The entries come from a sample that favours hits as a whole.
IDH1 mut inh – blocks human IDH1 R132H reductase activity; O75874; diaphorase/resazurin fluorescence, 60 min; inhibition, % at 10 µM; actives 0.18% (n = 70,000); in the data active = inhibition above about 34%; inconclusive = no clear call, values can overlap the other calls; inactive = below about 11%;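 also: 0% = DMSO and 100% = no enzyme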
GASC1 inh – KDM4C (human) demethylase inhibition; Q9H3R0; GST-KDM4C 2-372, H3K9me3 peptide, LANCE TR-FRET; inhibition, % at 12.5 µM; actives 0.15% (n = 96,000); AID 720574;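 active = mean replicate inhibition above about 25%, with at least 55% of replicates also reaching it, limit read from the data, passing the limit was not always enough; inconclusive = only one of those two conditions met; inactive = neither condition met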
Target sequence (Q9H3R0 2-372 limits assumed): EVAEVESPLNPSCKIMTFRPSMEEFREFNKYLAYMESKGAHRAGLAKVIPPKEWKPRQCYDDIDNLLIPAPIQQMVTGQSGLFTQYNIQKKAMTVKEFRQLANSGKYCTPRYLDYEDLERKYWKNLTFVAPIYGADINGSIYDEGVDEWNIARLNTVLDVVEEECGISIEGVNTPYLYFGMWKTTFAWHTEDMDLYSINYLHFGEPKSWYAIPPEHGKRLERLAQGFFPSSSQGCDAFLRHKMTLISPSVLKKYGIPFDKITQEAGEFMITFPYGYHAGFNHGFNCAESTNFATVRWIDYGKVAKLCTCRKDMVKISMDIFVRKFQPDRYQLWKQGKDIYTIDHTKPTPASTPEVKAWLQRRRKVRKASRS
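Material: N-terminal GST-fused human GASC-1 (KDM4C) fragment, residues 2-372. Input: 10 nM enzyme. Incubation: enzyme reaction 30 min, then detection 60 min, both room temperature. Doses: one test concentration per compound. Read-out basis: inhibition from TR-FRET ratio decrease. Detection: LANCE TR-FRET, excitation 340 nm, emissions 618 and 671 nm.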
* = called active by the depositor; ? = inconclusive; · = no result given.

SMILES	IDH1 mut inh	GASC1 inh
CCc1ccc(OCC(=O)Nc2ccccc2C#N)cc1	-1	·
CCCNC(=O)C[C@H]1C[C@@H]2c3cc(N(C)C)ccc3O[C@@H]2[C@@H](CO)O1	-10	31*
COCCNC(=O)C[C@H]1C[C@H]2c3cc(NC(=O)c4ccc5c(c4)OCO5)ccc3O[C@H]2[C@@H](CO)O1	16	54*
COCCNC(=O)C[C@@H]1C[C@@H]2c3cc(N(C)C)ccc3O[C@@H]2[C@H](CO)O1	-2	?
COCCNC(=O)C[C@H]1C[C@@H]2c3cc(N(C)C)ccc3O[C@@H]2[C@H](CO)O1	-2	17
Cc1cc(Cl)ccc1NC(=O)CSc1nc(C(F)(F)F)cc(=O)[nH]1	0	·
CC(C)Cc1ccc(C(C)c2nc(-c3cccs3)no2)cc1 (stereo unspecified)	0	·
CN1c2ccc(C#Cc3cccnc3)cc2[C@H]2[C@H](CCN2S(=O)(=O)c2ccc(F)cc2)[C@H]1CO	·	0
CCCNC(=O)C[C@H]1C[C@H]2c3cc(N(C)C)ccc3O[C@H]2[C@H](CO)O1	·	49*
CC(=O)c1cccc(NC(=O)C2CCCN(S(=O)(=O)c3ccc(Cl)cc3)C2)c1 (stereo unspecified)	0	·
COCCNC(=O)C[C@H]1C[C@@H]2c3cc(NC(=O)c4ccc5c(c4)OCO5)ccc3O[C@@H]2[C@@H](CO)O1	-3	1
COC(=O)c1cccc(COC(=O)c2cc(=O)[nH]c3ccccc23)c1	0	·

From PubChem
